# Key:
# [1] = tested on: Mouse bone marrow-derived dendritic cells (BMDCs); assay: BMDC activation; type: cell-based; conditions: 6 h incubation + 18 h fresh medium, flow cytometry
# In short: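 Immature mouse bone marrow-derived DCs plated at 2 × 10^6 cells per well and held overnight. Cells exposed for 6 h to free adjuvant, free photosensitizer or adjuvant/photosensitizer-loaded mesoporous silica nanoparticles. Medium then replaced and incubation continued for 18 h. Cells harvested, stained with fluorophore-labelled anti-CD40, anti-CD80 and anti-CD86, and analysed by flow cytometry, gating live intact cells only.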
# [2] = UV-vis absorption / aqueous solubility of Ce6; type: physicochemical; conditions: Ce6 diluted in PBS; ~660 nm absorption peak absent
# [3] = tested on: Mouse bone marrow-derived dendritic cells (BMDCs); assay: BMDC cytokine secretion; type: cell-based; conditions: 6 h incubation + 18 h fresh medium, ELISA
# In short: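 Immature mouse bone marrow-derived DCs plated at 2 × 10^6 cells per well and held overnight. Cells exposed for 6 h to free adjuvant, free photosensitizer or loaded mesoporous silica nanoparticles. Medium exchanged for fresh medium and incubation continued for 18 h. Culture medium then collected and IL-12p70 and TNF-α measured with ELISA kits.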
Compound,"DC maturation (expression levels of CD40, CD80, CD86) [1]",aqueous solubility [2],secretion of IL-12p70 and TNF-α [3]
"C=Cc1c(C)c2cc3nc(c(CC(=O)O)c4[nH]c(cc5nc(cc1[nH]2)C(C)=C5CC)c(C)c4C(=O)O)[C@@H](CCC(=O)O)[C@@H]3C [Ce6, chlorin e6]",no obvious signs of DC maturation,poor aqueous solubility,did not secrete any detectable levels
CSSASMTNMELM [Adpgk],no obvious signs of DC maturation,–,did not secrete any detectable levels

# Reference: article PMC6832743 (ACS nano, 2019)
